Experimental data collected from several papers.
Lines come from different studies, so protocols differ.
Target: Protein kinase C epsilon type (PRKCE, Homo sapiens, UniProt Q02156)
Residues used in one study (Q02156 1-737): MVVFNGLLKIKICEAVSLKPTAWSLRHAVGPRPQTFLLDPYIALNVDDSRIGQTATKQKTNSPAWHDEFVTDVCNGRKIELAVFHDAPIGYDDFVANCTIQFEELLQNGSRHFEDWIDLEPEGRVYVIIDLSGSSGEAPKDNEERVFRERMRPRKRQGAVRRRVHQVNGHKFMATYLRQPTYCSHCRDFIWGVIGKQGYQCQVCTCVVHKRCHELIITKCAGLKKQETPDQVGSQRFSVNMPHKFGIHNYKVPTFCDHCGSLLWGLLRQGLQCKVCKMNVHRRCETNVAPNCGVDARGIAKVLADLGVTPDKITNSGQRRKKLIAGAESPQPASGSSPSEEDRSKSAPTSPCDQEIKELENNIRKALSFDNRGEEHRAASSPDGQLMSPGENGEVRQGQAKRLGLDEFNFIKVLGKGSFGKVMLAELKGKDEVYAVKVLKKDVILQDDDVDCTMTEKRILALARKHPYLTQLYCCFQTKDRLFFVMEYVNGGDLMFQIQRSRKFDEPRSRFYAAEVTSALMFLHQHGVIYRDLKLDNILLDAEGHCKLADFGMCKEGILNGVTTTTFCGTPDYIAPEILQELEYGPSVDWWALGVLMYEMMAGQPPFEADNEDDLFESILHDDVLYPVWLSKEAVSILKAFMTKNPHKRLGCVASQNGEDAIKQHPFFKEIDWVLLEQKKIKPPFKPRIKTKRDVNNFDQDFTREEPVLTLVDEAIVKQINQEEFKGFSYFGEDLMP

Structure (SMILES)	test	conditions	remaining binding
N#Cc1ccccc1CSc1nnc2c(n1)[nH]c1ccccc12	binding, competition with immobilised ligand	10 µM	100%
C[C@@H]1CN(c2ccc3ncc(-c4ccc5[nH]nc(C6CC6)c5c4)n3n2)C[C@H](C)O1	binding, competition with immobilised ligand	50 nM	86%
CN(CCCC(F)(F)F)c1nccc(-c2cnn3ncccc23)n1	binding	1 µM	82%
C[C@@H](c1ccc(-n2cnc3c(N)ncnc32)cc1)N1CCc2nn(C)c(Cc3ccccc3)c2C1=O	binding, competition with immobilised ligand	0.1 µM	74%
O=C(c1ccc(Nc2nccc(-c3cc4ccccc4s3)n2)cc1)N1CCC(N2CCCC2)CC1	binding, competition with immobilised ligand	1 µM	68%
CN(C(=O)c1ccccc1)c1cc(N(C)c2ccc3c(c2)CCc2ccc(C(=O)NCCN4CCOCC4)cc2C3=O)ccc1F	cell-free assay, competition with immobilised ligand	1 µM	87%
CN(C)c1nccc(-c2cnc3ncccn23)n1	binding	1 µM	100%
O=C(Nc1c[nH]nc1C(=O)NC1CCNCC1)c1cc(F)cc(F)c1	binding, competition with immobilised ligand	1 µM	70%
O=C(c1ccc(Nc2ncc(Cl)c(-c3ccc(Cl)s3)n2)cc1)N1CCC(N2CCCC2)CC1	binding, competition with immobilised ligand	1 µM	45%
Cc1cnn2ncc(-c3ccnc(N(C)C)n3)c2c1	binding	1 µM	100%
CN(C)C(=O)Cn1cc(-c2nc(C3(c4ccc(-c5cnc(N)nc5)cc4)CC3)no2)cn1	cell-free assay, competition with immobilised ligand	1 µM	90%
N[C@H]1CCN(c2nccc(-c3cnn4ncccc34)n2)C1	binding	1 µM	100%
CN(c1ccnc(CNc2nc(Nc3ccc4c(c3)CC(=O)N4)ncc2C(F)(F)F)n1)S(C)(=O)=O	cell-free assay, competition with immobilised ligand	1 µM	50%
O=C(NCCCN1CCOCC1)c1ccc(Nc2nccc(-c3cc4ccccc4s3)n2)cc1	binding, competition with immobilised ligand	1 µM	71%
C[C@H]1CCN(c2nccc(-c3cnn4ncccc34)n2)C1	binding	1 µM	100%
COc1cc(-c2cn(C3CCc4ccccc4N(CC(F)(F)F)C3=O)nn2)ccc1-n1ccc(C)n1 (stereo not shown)	cell-free assay, competition with immobilised ligand	1 µM	100%
COc1cnc(Nc2cccc(S(N)(=O)=O)c2)nc1N1CCN(c2ccccc2)C(=O)C1	binding, competition with immobilised ligand	1 µM	100%
O=C(N[C@H]1CCCCC/C=C\C2C[C@@]2(C(=O)O)NC(=O)[C@@H]2C[C@@H](Oc3ccncc3)CN2C1=O)OC1CCCC1 (stereo partly shown)	cell-free assay, competition with immobilised ligand	1 µM	100%
CNC(=O)[C@@H]1CC[C@@H](n2c(-c3ccc4cnccc4c3)nc3ccc(C(=O)NCc4cccc(C(N)=O)c4)cc32)C1	binding, competition with immobilised ligand	1 µM	85%
c1cncc(-c2cccc(Nc3nccc(NC4CCCCC4)n3)c2)c1	binding, competition with immobilised ligand	10 µM	46%
C=CC(=O)N1CCC(C(=O)NCC(=O)N2CCN(c3nc(-c4cnc(N)nc4C(F)F)nc(N4CCOCC4)n3)CC2)CC1	binding, competition with immobilised ligand	1 µM	79%
O=C(Nc1ccc(Oc2ccc(F)cc2)cc1)N1CCc2ncccc2[C@H]1c1ccc(F)cc1	cell-free assay, competition with immobilised ligand	1 µM	100%
COc1ccnn2ncc(-c3ccnc(N(C)C)n3)c12	binding	1 µM	100%
COc1ccc2c(O[C@@H]3C[C@H]4C(=O)N[C@]5(C(=O)O)CC5/C=C\CCCCC[C@H](NC(=O)OC5CCCC5)C(=O)N4C3)cc(-c3csc(NC(=O)C(C)C)n3)nc2c1C (stereo partly shown)	cell-free assay, competition with immobilised ligand	1 µM	58%
CC1CCCN1c1nccc(-c2cnn3ncccc23)n1 (stereo not shown)	binding	1 µM	100%
